Values after ≈ are worked out from the molar mass of the structure shown.
Key:
[1] = system: Candida albicans; experiment: microbe, parasite or virus in culture; format: functional
[2] = system: Aspergillus fumigatus; experiment: microbe, parasite or virus in culture; format: functional
[3] = system: Trichophyton rubrum; experiment: (§1) In vitro antifungal activity against Trichophyton rubrum CM1447; format: functional
[4] = system: Trichophyton benhamiae; experiment: (§2) In vitro antifungal activity against Trichophyton mentagrophytes CM84; format: functional, Arthroderma benhamiae
[5] = system: Candida parapsilosis; experiment: microbe, parasite or virus in culture; format: functional; conditions: Lodderomyces parapsilosis
[6] = system: Nakaseomyces glabratus; experiment: In vitro antifungal activity against Candida glabrata 2375E; format: functional
[7] = system: Trichophyton rubrum; experiment: as §1; format: functional; remark: listed apart in the source
How it was run: (§3)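 Broth microdilution in RPMI-2% glucose following NCCLS M38-P. Conidia came from Sabouraud dextrose agar slants grown at 27 °C. They were harvested in saline with 0.1% Tween 80, gauze-filtered, counted by hemocytometer and stored at -70 °C. The final inoculum was ~10^4 conidia/mL, with 2-fold drug dilutions from 0.25 to 128 µg/mL. Plates were incubated at 35 °C and read by mirror once control growth was visible. MIC = lowest concentration with no visible growth.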

[8] = system: Aspergillus flavus; experiment: (§4) In vitro antifungal activity against Aspergillus flavus CM74; format: functional
[9] = system: Candida parapsilosis; experiment: In vitro antifungal activity against Candida parapsilosis 2372E; format: functional; conditions: Lodderomyces parapsilosis
How it was run: (§5)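 Yeast broth microdilution per NCCLS M27-A, with 2-fold drug dilutions from 0.001 to 128 µg/mL. The inoculum was adjusted spectrophotometrically, giving a final ~10^4 cells/mL. Plates were incubated for 24 h at 35 °C, static and humid, then shaken and read visually and at 450 nm. MIC = lowest concentration preventing discernible growth (~90% reduction vs drug-free wells).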

[10] = system: Candida albicans; experiment: In vitro antifungal activity against Candida albicans 4711E; format: functional
How it was run: as §5

[11] = system: Nakaseomyces glabratus; experiment: microbe, parasite or virus in culture; format: functional
[12] = system: Aspergillus flavus; experiment: as §4; format: functional; remark: listed apart in the source
How it was run: as §3

[13] = system: Trichophyton benhamiae; experiment: as §2; format: functional, Arthroderma benhamiae; remark: listed apart in the source
How it was run: as §3

[14] = system: Aspergillus fumigatus; experiment: In vitro antifungal activity against Aspergillus fumigatus 48238E; format: functional
How it was run: as §3

| Structure (SMILES) | MIC [1] [µg/mL] | MIC [2] [µg/mL] | MIC [3] [µg/mL] | MIC [4] [µg/mL] | MIC [5] [µg/mL] | MFC [6] [µg/mL] | MFC [7] [µg/mL] | MIC [8] [µg/mL] | MFC [9] [µg/mL] | MFC [10] [µg/mL] | MIC [11] [µg/mL] | MFC [12] [µg/mL] | MFC [13] [µg/mL] | MFC [14] [µg/mL] |
| --- | --- | --- | --- | --- | --- | --- | --- | --- | --- | --- | --- | --- | --- | --- |
| Cl.Clc1ccc(/C=N/OC(Cn2ccnc2)c2ccc(Cl)cc2Cl)c(Cl)c1 (stereo not given) | > 128 | 64 |  |  |  |  |  |  |  |  |  |  |  |  |
| Cl.Fc1ccc(C(Cn2ccnc2)O/N=C/c2c(F)cccc2F)c(F)c1 (stereo not given) | 32 | 32 |  |  |  |  |  |  |  |  |  |  |  |  |
| Clc1ccc(C(Cn2ccnc2)O/N=C/c2ccc(OCCN3CCOCC3)cc2)c(Cl)c1 (stereo not given) | 2 (≈ 4.09 µM) | 2 (≈ 4.09 µM) | 2 (≈ 4.09 µM) | 4 (≈ 8.17 µM) | 0.25 (≈ 0.511 µM) | 8 (≈ 16.3 µM) | 16 (≈ 32.7 µM) | 8 (≈ 16.3 µM) | 16 (≈ 32.7 µM) | 8 (≈ 16.3 µM) | 1 (≈ 2.04 µM) | 8 (≈ 16.3 µM) | 8 (≈ 16.3 µM) | 2 (≈ 4.09 µM) |
| C/C(=N\OC(Cn1ccnc1)c1ccc(Cl)cc1Cl)c1ccc(OCCN2CCOCC2)cc1 (stereo not given) | 1 (≈ 1.99 µM) | 32 (≈ 63.6 µM) | 2 (≈ 3.97 µM) | 4 (≈ 7.95 µM) | 0.004 (≈ 0.00795 µM) | 8 (≈ 15.9 µM) | 16 (≈ 31.8 µM) | 32 (≈ 63.6 µM) | 8 (≈ 15.9 µM) | 8 (≈ 15.9 µM) | 0.06 (≈ 0.119 µM) | 32 (≈ 63.6 µM) | 8 (≈ 15.9 µM) | 32 (≈ 63.6 µM) |
| OC(Cn1cncn1)(Cn1cncn1)c1ccc(F)cc1F [FLUCONAZOLE] | 0.12 (≈ 0.392 µM) | > 128 | 0.5 (≈ 1.63 µM) | 0.5 (≈ 1.63 µM) | 0.5 (≈ 1.63 µM) | > 128 | > 128 | > 128 | > 128 | > 128 | 2 (≈ 6.53 µM) | > 128 | > 128 | > 128 |
| Fc1ccc(/C(Cn2ccnc2)=N/OC(Cn2ccnc2)c2ccc(F)cc2F)c(F)c1 (stereo not given) | 2 (≈ 4.51 µM) | > 128 | 64 (≈ 144 µM) | 64 (≈ 144 µM) | 8 (≈ 18 µM) | 16 (≈ 36.1 µM) | 64 (≈ 144 µM) | > 128 | 128 (≈ 289 µM) | > 128 | 4 (≈ 9.02 µM) | > 128 | > 128 | > 128 |
| CC/C(=N\OC(Cn1ccnc1)c1ccc(Cl)cc1Cl)c1ccc(Cl)cc1Cl (stereo not given) | 16 (≈ 35 µM) | > 128 |  |  |  |  |  |  |  |  |  |  |  |  |
| CCC/C(=N\OC(Cn1ccnc1)c1ccc(Cl)cc1Cl)c1ccc(Cl)cc1Cl (stereo not given) | > 128 | > 128 |  |  |  |  |  |  |  |  |  |  |  |  |
| C/C(=N\OC(Cn1ccnc1)c1ccc(F)cc1F)c1c(F)cccc1F (stereo not given) | 32 (≈ 84.8 µM) | 16 (≈ 42.4 µM) | 4 (≈ 10.6 µM) | 2 (≈ 5.3 µM) | 0.25 (≈ 0.663 µM) | 1 (≈ 2.65 µM) | 8 (≈ 21.2 µM) | 32 (≈ 84.8 µM) | 16 (≈ 42.4 µM) | 32 (≈ 84.8 µM) | 0.03 (≈ 0.0795 µM) | 64 (≈ 170 µM) | 2 (≈ 5.3 µM) | 32 (≈ 84.8 µM) |
| C/C(=N\OC(Cn1ccnc1)c1ccc(F)cc1F)c1ccc(F)cc1 (stereo not given) | 64 (≈ 178 µM) | 16 (≈ 44.5 µM) |  |  |  |  |  |  |  |  |  |  |  |  |
| Clc1ccc(/C(Cn2ccnc2)=N/OC(Cn2ccnc2)c2ccc(Cl)cc2Cl)c(Cl)c1 (stereo not given) | 32 (≈ 62.8 µM) | 128 (≈ 251 µM) |  |  |  |  |  |  |  |  |  |  |  |  |
| Cl.Fc1ccc(/C=N/OC(Cn2ccnc2)c2ccc(F)cc2F)c(F)c1 (stereo not given) | 16 | 16 |  |  |  |  |  |  |  |  |  |  |  |  |
| Fc1ccc(C(Cn2ccnc2)O/N=C/c2ccc(OCCN3CCOCC3)cc2)c(F)c1 (stereo not given) | 64 (≈ 140 µM) | 64 (≈ 140 µM) | 8 (≈ 17.5 µM) | > 128 | 0.25 (≈ 0.548 µM) | 8 (≈ 17.5 µM) | 16 (≈ 35 µM) | 64 (≈ 140 µM) | 4 (≈ 8.76 µM) | 64 (≈ 140 µM) | 2 (≈ 4.38 µM) | 64 (≈ 140 µM) | > 128 | 64 (≈ 140 µM) |
| C/C(=N\OC(Cn1ccnc1)c1ccc(F)cc1F)c1ccccc1F.Cl (stereo not given) | 32 | 16 |  |  |  |  |  |  |  |  |  |  |  |  |
| C/C(=N\OC(Cn1ccnc1)c1ccc(F)cc1F)c1ccc(F)cc1F (stereo not given) | 32 (≈ 84.8 µM) | 8 (≈ 21.2 µM) | 8 (≈ 21.2 µM) | 1 (≈ 2.65 µM) | 2 (≈ 5.3 µM) | 2 (≈ 5.3 µM) | 16 (≈ 42.4 µM) | 16 (≈ 42.4 µM) | 32 (≈ 84.8 µM) | 32 (≈ 84.8 µM) | 0.03 (≈ 0.0795 µM) | 16 (≈ 42.4 µM) | 4 (≈ 10.6 µM) | 16 (≈ 42.4 µM) |
| C/C(=N\OC(Cn1ccnc1)c1ccc(F)cc1F)c1cc(F)ccc1F (stereo not given) | 8 (≈ 21.2 µM) | 4 (≈ 10.6 µM) | 1 (≈ 2.65 µM) | 0.25 (≈ 0.663 µM) | 2 (≈ 5.3 µM) | 1 (≈ 2.65 µM) | 16 (≈ 42.4 µM) | 8 (≈ 21.2 µM) | 64 (≈ 170 µM) | 32 (≈ 84.8 µM) | 0.03 (≈ 0.0795 µM) | 8 (≈ 21.2 µM) | 2 (≈ 5.3 µM) | 4 (≈ 10.6 µM) |
| C/C(=N\OC(Cn1ccnc1)c1ccc(F)cc1F)c1ccc(OCCN2CCOCC2)cc1 (stereo not given) | 8 (≈ 17 µM) | 16 (≈ 34 µM) | 4 (≈ 8.5 µM) | 2 (≈ 4.25 µM) | 0.03 (≈ 0.0638 µM) | 4 (≈ 8.5 µM) | 4 (≈ 8.5 µM) | 16 (≈ 34 µM) | 2 (≈ 4.25 µM) | 32 (≈ 68 µM) | 0.25 (≈ 0.531 µM) | 32 (≈ 68 µM) | 4 (≈ 8.5 µM) | 16 (≈ 34 µM) |
| C/C(=N\OC(Cn1ccnc1)c1ccc(Cl)cc1Cl)c1ccc(Cl)cc1Cl (stereo not given) | 4 (≈ 9.03 µM) | 8 (≈ 18.1 µM) | 8 (≈ 18.1 µM) | 8 (≈ 18.1 µM) | 1 (≈ 2.26 µM) | 2 (≈ 4.51 µM) | 8 (≈ 18.1 µM) | 32 (≈ 72.2 µM) | 16 (≈ 36.1 µM) | 8 (≈ 18.1 µM) | 0.5 (≈ 1.13 µM) | 32 (≈ 72.2 µM) | 8 (≈ 18.1 µM) | 8 (≈ 18.1 µM) |
| Clc1ccc(CO/N=C(\Cn2ccnc2)c2ccc(Cl)cc2Cl)c(Cl)c1 [OXICONAZOLE] | 0.03 (≈ 0.0699 µM) | 2 (≈ 4.66 µM) | 2 (≈ 4.66 µM) | 2 (≈ 4.66 µM) | 0.008 (≈ 0.0186 µM) | 0.25 (≈ 0.583 µM) | 2 (≈ 4.66 µM) | 2 (≈ 4.66 µM) | 4 (≈ 9.32 µM) | 64 (≈ 149 µM) | 0.01 (≈ 0.0233 µM) | 2 (≈ 4.66 µM) | 4 (≈ 9.32 µM) | 2 (≈ 4.66 µM) |

Source: ChEMBL document CHEMBL1136007, “Synthesis, antifungal activity, and molecular modeling studies of new inverted oxime ethers of oxiconazole” (2002)
